Assay results as given in ChEMBL document CHEMBL4251543, “Identification of potent tricyclic prodrug S1P1 receptor modulators” (Medchemcomm, 2017).

Columns and labels:
Cardiac muscle cell [1] = assay: Toxicity in human inducible pluripotent stem cell derived cardiomyocytes assessed as reduction in beating rate at 1 nM after 20 mins by multi-electrode array electrophysiology study; format: cell-based; design: scale not given: the % may be the effect or the level left; conditions: 0.001 µM
Summary of the method: (§1)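 hiPSC cardiomyocytes were grown 7 days at 7% CO2 on gelatin, then co-cultured with 10% cardiac fibroblasts for 7 days on laminin-coated 9-well MEA plates until they formed a beating monolayer. After 20-60 min equilibration at 37 °C, compound was added in maintenance medium (DMSO or NaOH vehicle below 0.1% or 30 µM). Field potentials were recorded at 10 kHz from 28 electrodes/well for at least 2 h. Reported as mean change in beating rate versus control, mean ± SD of ≥3 experiments.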

[2] = target: Sphingosine 1-phosphate receptor 1 (Homo sapiens, UniProt P21453); assay: Agonist activity at human S1P1 receptor expressed in CHO cell membranes after 45 mins by [35S]GTPgammaS binding assay; format: functional
Summary of the method: (§2)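 Membranes from S1P1/CHO or EDG3-Ga15-bla HEK293T cells (final protein 3 µg/well) incubated with compound (11-point, 3-fold dilution) and [35S]GTP 0.2 nM final in 20 mM HEPES pH 7.5, 10 mM MgCl2, 150 mM NaCl, 1 mM EGTA, 1 mM DTT, 10 µM GDP, 0.1% fatty acid free BSA, 10 µg/ml saponin, 45 min at room temperature. Filter capture, scintillation counting; EC50 taken at 50% of each compound's Ymax.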

Cardiac muscle cell [3] = assay: Toxicity in human inducible pluripotent stem cell derived cardiomyocytes assessed as reduction in beating rate at 10 nM after 20 mins by multi-electrode array electrophysiology study; format: cell-based; design: scale not given: the % may be the effect or the level left; conditions: 0.01 µM; summary of the method: as §1
[4] = Half life in Lewis rat at 2 mg/kg, po after 72 hrs; format: ADME, organism-based; conditions: in vivo
[5] = Prodrug conversion in Lewis rat blood assessed as parent compound levels at 2 mg/kg, po after 4 hrs; format: ADME, organism-based; conditions: in vivo, read-out: Drug metabolism
[6] = Prodrug conversion in Lewis rat blood assessed as parent compound levels at 2 mg/kg, po after 24 hrs; format: ADME, organism-based; conditions: in vivo, read-out: Drug metabolism
Rattus norvegicus [7] = assay: Immunosuppressive activity in Lewis rat assessed as reduction in blood lymphocytes count at 2 mg/kg, po after 4 hrs relative to control; format: functional; design: scale not given: the % may be the effect or the level left
Summary of the method: (§3)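 Oral dosing in Lewis rats, with PEG300 as vehicle, given as solution or suspension adjusted for free test article if salt forms are used. Blood sampled at several time points. Lymphocytes counted on a hematology analyzer. Result is the reduction in circulating lymphocyte percentage versus the vehicle group at each time, averaged per group (n = 2).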

Rattus norvegicus [8] = assay: Immunosuppressive activity in Lewis rat assessed as reduction in blood lymphocytes count at 2 mg/kg, po after 24 hrs relative to control; format: functional; design: scale not given: the % may be the effect or the level left; summary of the method: as §3
Rattus norvegicus [9] = assay: Immunosuppressive activity in Lewis rat assessed as reduction in blood lymphocytes count at 2 mg/kg, po after 48 hrs relative to control; format: functional; design: scale not given: the % may be the effect or the level left; summary of the method: as §3
[10] = Prodrug conversion in Lewis rat blood assessed as parent compound levels at 2 mg/kg, po after 48 hrs; format: ADME, organism-based; conditions: in vivo, read-out: Drug metabolism
[11] = Prodrug conversion in Lewis rat blood assessed as formation phosphate metabolite at 2 mg/kg, po after 4 hrs; format: ADME, organism-based; conditions: in vivo
[12] = Prodrug conversion in Lewis rat blood assessed as formation phosphate metabolite at 2 mg/kg, po after 48 hrs; format: ADME, organism-based; conditions: in vivo
[13] = Prodrug conversion in Lewis rat blood assessed as formation phosphate metabolite at 2 mg/kg, po after 24 hrs; format: ADME, organism-based; conditions: in vivo
[14] = target: Sphingosine 1-phosphate receptor 3 (Homo sapiens, UniProt Q99500); assay: Agonist activity at human EDG3-Ga15-bla expressed in HEK293T cells after 45 mins by [35S]GTPgammaS binding assay; format: functional, cell-based; summary of the method: as §2
Sphingosine 1-phosphate receptor 3, sequence (Q99500 whole entry): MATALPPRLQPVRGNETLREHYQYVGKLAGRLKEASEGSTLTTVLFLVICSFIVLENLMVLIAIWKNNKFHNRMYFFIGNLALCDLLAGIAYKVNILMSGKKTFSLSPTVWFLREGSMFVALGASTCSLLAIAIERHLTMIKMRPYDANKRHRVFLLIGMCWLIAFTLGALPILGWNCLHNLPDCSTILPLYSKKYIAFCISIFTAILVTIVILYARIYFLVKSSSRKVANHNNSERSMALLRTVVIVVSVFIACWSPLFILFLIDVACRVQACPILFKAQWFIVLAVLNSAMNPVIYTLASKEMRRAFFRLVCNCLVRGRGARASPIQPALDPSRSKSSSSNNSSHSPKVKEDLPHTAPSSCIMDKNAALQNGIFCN

Sphingosine 1-phosphate receptor 1, sequence (P21453 whole entry): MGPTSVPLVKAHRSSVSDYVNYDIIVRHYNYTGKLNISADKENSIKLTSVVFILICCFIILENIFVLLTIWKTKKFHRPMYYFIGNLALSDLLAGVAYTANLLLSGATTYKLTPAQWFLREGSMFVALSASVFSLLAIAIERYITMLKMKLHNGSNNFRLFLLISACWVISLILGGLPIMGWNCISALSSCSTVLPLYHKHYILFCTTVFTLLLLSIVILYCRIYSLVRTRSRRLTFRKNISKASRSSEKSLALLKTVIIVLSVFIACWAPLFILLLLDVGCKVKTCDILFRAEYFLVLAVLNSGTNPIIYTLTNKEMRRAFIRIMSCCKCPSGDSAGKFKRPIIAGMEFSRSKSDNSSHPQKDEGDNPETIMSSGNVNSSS

SMILES | Activity (Cardiac muscle cell [1]) | Emax [2] [%] | Activity (Cardiac muscle cell [3]) | half-life [4] [h] | concentration [5] [nM] | concentration [6] [nM] | Activity (Rattus norvegicus [7]) [%] | Activity (Rattus norvegicus [8]) [%] | Activity (Rattus norvegicus [9]) [%] | concentration [10] [nM] | Drug metabolism [11] [nM] | Drug metabolism [12] [nM] | Drug metabolism [13] [nM] | EC50 [2] [nM] | EC50 [14] [nM]
CCCCSc1nc2c(s1)-c1ccc([C@H]3CC[C@](N)(COP(=O)(O)O)C3)cc1CC2 | Toxic | 58 | Toxic |  |  |  |  |  |  |  |  |  |  |  | 
CCCCCOc1nc2ccc3cc([C@H]4CC[C@](N)(CO)C4)ccc3c2s1 |  |  |  | 35 | 31 | 17 | 80 | 80 | 68 | 8.3 |  |  |  |  | 
CCCCN(C)c1nc2c(s1)-c1ccc([C@H]3CC[C@](N)(CO)C3)cc1CC2 |  |  |  | 9 | 110 | 18 | 30 | 27 | 4.4 | 4.1 |  |  |  |  | 
CCCCCOc1nc2c(s1)-c1ccc([C@H]3CC[C@](N)(CO)C3)cc1CC2 |  |  |  | 21 | 81 | 29 | 67 | 80 | 59 | 12 | 71 | < 5 | 26 |  | 
CCCCOc1nc2c(s1)-c1ccc([C@H]3CC[C@](N)(COP(=O)(O)O)C3)cc1CC2 | 16% | 58 | 36% |  |  |  |  |  |  |  |  |  |  |  | 
CCCCOc1nc2ccc3cc([C@H]4CC[C@](N)(CO)C4)ccc3c2s1 |  |  |  | 14 | 28 | 21 | 65 | 77 | 59 | 12 | 5.1 | < 5 | < 5 |  | 
CCCCCCOc1nc2c(s1)-c1ccc([C@H]3CC[C@](N)(COP(=O)(O)O)C3)cc1CC2 |  | 100 |  |  |  |  |  |  |  |  |  |  |  |  | 
CCCCNc1nc2c(s1)-c1ccc([C@H]3CC[C@](N)(COP(=O)(O)O)C3)cc1CC2 |  | 49 |  |  |  |  |  |  |  |  |  |  |  | 130 | 
CCCCc1nc2c(s1)-c1ccc([C@H]3CC[C@](N)(CO)C3)cc1CC2 |  |  |  | < 4 | 77 | 9.4 | 66 | 48 | 12 | < 5 | 97 | < 5 | 8.2 |  | 
CCCCSc1nc2ccc3cc([C@H]4CC[C@](N)(CO)C4)ccc3c2s1 |  |  |  | 6 | 15 | 8 | 69 | 75 | 59 | < 5 | 10 | < 5 | 8.1 |  | 
Cc1ccc(-c2nc3c(s2)-c2ccc([C@H]4CC[C@](N)(CO)C4)cc2CC3)cc1 |  |  |  | 6 | 48 | 37 | 9.3 | 2.1 |  |  | 12 |  | 19 |  | 
CCCCCCOc1nc2ccc3cc([C@H]4CC[C@](N)(CO)C4)ccc3c2s1 |  |  |  | 41 | 81 | 78 | 73 | 83 | 86 | 41 | 260 | 160 | 250 |  | 
CCCc1nc2c(s1)-c1ccc([C@H]3CC[C@](N)(COP(=O)(O)O)C3)cc1CC2 |  | 79 |  |  |  |  |  |  |  |  |  |  |  |  | 
CCCCCCOc1nc2c(s1)-c1ccc([C@H]3CC[C@](N)(CO)C3)cc1CC2 |  |  |  | 25 | 72 | 31 | 66 | 82 | 82 | 17 | 62 | < 5 | < 5 |  | 
COc1cccc(-c2nc3c(s2)-c2ccc([C@H]4CC[C@](N)(CO)C4)cc2CC3)c1 |  |  |  | 4 | 97 | 68 | 31 | 63 | 30 | < 5 | 39 | < 5 | < 5 |  | 
CCCCNc1nc2c(s1)-c1ccc([C@H]3CC[C@](N)(CO)C3)cc1CC2 |  |  |  |  | 33 |  | 37 | 0 |  |  | 570 |  | 190 |  | 
CCCCCSc1nc2c(s1)-c1ccc([C@H]3CC[C@](N)(CO)C3)cc1CC2 |  |  |  | 5 | 87 | 16 | 72 | 76 | 44 | < 5 | 43 | < 5 | 10 |  | 
CCCCOCCOc1nc2c(s1)-c1ccc([C@H]3CC[C@](N)(COP(=O)(O)O)C3)cc1CC2 |  | 110 |  |  |  |  |  |  |  |  |  |  |  | 1 | 190
CCCCCCCc1nc2c(s1)-c1ccc([C@H]3CC[C@](N)(CO)C3)cc1CC2 |  |  |  | > 50 | 66 | 110 | 40 | 77 | 80 | 43 | 63 | 150 | 300 |  | 
CCCCCCc1nc2c(s1)-c1ccc([C@H]3CC[C@](N)(CO)C3)cc1CC2 |  |  |  | 35 | 110 | 66 | 59 | 82 | 74 | < 10 | 140 | 50 | 160 |  | 
CCCCCCCc1nc2c(s1)-c1ccc([C@H]3CC[C@](N)(COP(=O)(O)O)C3)cc1CC2 |  | 98 |  |  |  |  |  |  |  |  |  |  |  |  | 
CCCc1nc2c(s1)-c1ccc([C@H]3CC[C@](N)(CO)C3)cc1CC2 |  |  |  | < 2 | 110 | < 19 | 41 | 0 |  |  | 79 |  | < 10 |  | 
